Screening data as filed in PubChem BioAssay.
SIRT5 block: SIRT5 desuccinylase inhibitors, primary screen, biochemical, fluorescence imaging, single point, set 5. NAD-dependent protein deacylase sirtuin-5, mitochondrial (Homo sapiens), Q9NXA8. Purified SirT5, succinyl-peptide AMC, trypsin-coupled fluorescence. inhibition, % at 15 µM. actives 1.1% (n = 330,000). AID 652115, 2013; in the data active = inhibition above about 15%; inconclusive = no clear call, values can overlap the other calls
E-selectin induc: E-selectin induction in HUVECs, primary screen, imaging, HUVEC, immunofluorescence imaging, single point | P16581 | normalized: neutral wells 0, TNF-alpha wells 100 | activation, % at 7.58 µM | actives 0.37% (n = 260,000) | AID 686992, 2013;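 active = mean E-selectin-positive cell signal at least 10% of the positive control, reached in at least 60% of replicates, without over 20% cell loss; inconclusive = no rule given, readout overlaps actives, possibly toxicity-flagged; inactive = the rest, including those meeting only one limit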
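assay system = HUVEC, human umbilical vein endothelial cells | input = 3,000 HUVEC seeded per well | medium = EGM-2 growth medium on 0.1% gelatin-coated wells | dosing = one compound dose added by pin transfer | signal = immunofluorescence imaging | read-out basis = % PE-positive cells | control set = TNF-alpha, DMSO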
DENV2 CPE: inhibitors of DENV2 cytopathic effect, primary screen, cell-based, plate reader, single concentration; actives 1.7% (n = 350,000); DENV2-infected cells, cytopathic effect rescue; CPE inhibition, % at 9.99 µM; in the data active = CPE inhibition above about 20%, passing the limit was not always enough; inconclusive = no clear call, values can overlap the other calls; tested in BHK-21 cells;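 also: 0% = median of neutral control wells and 100% = median of positive control wells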
Active calls of the source: *; ! = repeats disagree. Sampled rows, rich in hits. Any-hit rate of the full collection: about 2.9%.

How did Cc1ccc(S(=O)(=O)Nc2ccc3c(c2)C(=O)N([C@@H](C)CO)C[C@@H](C)[C@@H](CN(C)S(=O)(=O)c2c(C)noc2C)OCCCC[C@@H](C)O3)cc1 do in these assays?
SIRT5 block: 13; DENV2 CPE: 28*

What do the screens show for `COc1ccc(S(=O)(=O)NCc2cccnc2)cc1Br`?
SIRT5 block: -7; E-selectin induc: 0; DENV2 CPE: -12

Results for Cc1[nH]c(-c2ccco2)nc1C(=O)O ?
SIRT5 block: -6; DENV2 CPE: 1

What do the screens show for `C=C/C=C/[C@@H]1C(=C)CN2[C@H]1[C@H](Cc1ccccc1)OC(=O)C21CCCC1`?
SIRT5 block: -5; DENV2 CPE: -2

How did Cc1ccc(S(=O)(=O)Nc2ccc3c(c2)C(=O)N([C@H](C)CO)C[C@@H](C)[C@@H](CN(C)S(=O)(=O)c2ccc(F)cc2)OCCCC[C@H](C)O3)cc1 do in these assays?
SIRT5 block: 13; E-selectin induc: 0; DENV2 CPE: 4

What do the screens show for `O=S(=O)(c1cccc(C(F)(F)F)c1)N1CCN(CC(O)COCc2ccccc2)CC1` (stereo not drawn)?
SIRT5 block: -5; E-selectin induc: 0; DENV2 CPE: 63*

How did O=[N+]([O-])c1ccccc1S(=O)(=O)Nc1ccc(-c2ccc3nncn3n2)cc1 do in these assays?
SIRT5 block: 0; E-selectin induc: 0; DENV2 CPE: 4

How did Cc1ccccc1Cn1c(C)nc2ccccc21 do in these assays?
SIRT5 block: -3; DENV2 CPE: -10

How did C[C@@H]1CN([C@H](C)CO)C(=O)CCCn2cc(nn2)CO[C@H]1CN(C)C(=O)Nc1ccccc1C(F)(F)F do in these assays?
SIRT5 block: -3; E-selectin induc: 0; DENV2 CPE: 48*!

How did O=C(C[C@H]1C=C[C@@H](NS(=O)(=O)c2ccccc2)[C@H](CO)O1)N1CCC(Cc2ccccc2)CC1 do in these assays?
SIRT5 block: 1; E-selectin induc: 0; DENV2 CPE: 9

Results for CC(C)[C@H](NC(=O)OC(C)(C)C)C(=O)NCC1CCC(C(=O)N[C@@H](Cc2ccccc2)C(=O)O)CC1 (stereo partly drawn) ?
SIRT5 block: -2; DENV2 CPE: 40*

What do the screens show for `C[C@H]1CN([C@@H](C)CO)C(=O)Cc2cc(NC(=O)Nc3ccc(F)cc3)ccc2O[C@@H]1CN(C)S(C)(=O)=O`?
SIRT5 block: 18*; E-selectin induc: 0; DENV2 CPE: 1

How did CC1CCCCN1CCCNC(=O)Cn1c(=O)c2cccn2c2ccccc21 (stereo not drawn) do in these assays?
SIRT5 block: 21*; DENV2 CPE: 4

How did C[C@H](CCC(=O)OCc1cn(CC(=O)c2ccc(O)cc2)nn1)C1CC[C@H]2[C@@H]3CC[C@@H]4C[C@H](O)CC[C@]4(C)[C@H]3C[C@H](O)[C@]12C (stereo partly drawn) do in these assays?
SIRT5 block: 33*; E-selectin induc: 0; DENV2 CPE: 10

How did Cc1nn2c(C)c(C(=O)Nc3ccccc3)cnc2c1-c1ccccc1 do in these assays?
SIRT5 block: 1; E-selectin induc: 3; DENV2 CPE: 42*

Results for Cc1ccc(CCNS(=O)(=O)c2ccc3c(c2)N(C)CCO3)cc1 ?
SIRT5 block: 1; DENV2 CPE: -6

How did CCC(CO)Oc1cc(NCc2cccc(F)c2)c2ncn(C(C)C)c2c1 (stereo not drawn) do in these assays?
E-selectin induc: 0; DENV2 CPE: 118*

How did C=CCn1c(=NC(=O)CN2C(=O)CCC2=O)sc2cc(S(N)(=O)=O)ccc21 do in these assays?
E-selectin induc: 0

Results for CC(C)NC(=O)N(C)C[C@H]1Oc2c(NC(=O)c3ccc(-c4nccs4)cc3)cccc2C(=O)N([C@@H](C)CO)C[C@H]1C ?
SIRT5 block: 4; E-selectin induc: 65*!; DENV2 CPE: 14

What do the screens show for `Cc1ccccc1C1(O)c2ccccc2-c2ccccc21`?
SIRT5 block: -6; E-selectin induc: 0; DENV2 CPE: 8

How did CCC(OC(=O)c1nsc(Cl)c1Cl)C(=O)NCc1ccco1 (stereo not drawn) do in these assays?
E-selectin induc: -1

Results for CC(C)n1c(SCC(=O)Nc2ccc(N3CCOCC3)cc2)nnc1-c1ccco1 ?
SIRT5 block: -2; E-selectin induc: 1; DENV2 CPE: -5

How did C[C@@H]1CN([C@H](C)CO)C(=O)c2cccc(NC(=O)C3CCCCC3)c2O[C@H]1CN(C)Cc1ccccc1 do in these assays?
SIRT5 block: 4; E-selectin induc: 0; DENV2 CPE: 11

How did COc1ccc(OC)c(-c2csc(NC(=O)Cc3ccccc3)n2)c1 do in these assays?
SIRT5 block: 2; DENV2 CPE: -1

How did CCCN(CC(=O)Nc1ccc(Cl)cc1Cl)C(=O)/C=C/c1cccc([N+](=O)[O-])c1 do in these assays?
SIRT5 block: -1; E-selectin induc: 1; DENV2 CPE: 1

What do the screens show for `CC(C)NC(=O)Nc1ccc2c(c1)C(=O)N([C@@H](C)CO)C[C@@H](C)[C@@H](CN(C)C(=O)Nc1cccc3ccccc13)O2`?
SIRT5 block: -1; DENV2 CPE: -3

What do the screens show for `C[C@@H]1CN([C@H](C)CO)C(=O)Cc2cc(NC(=O)Nc3ccc4c(c3)OCO4)ccc2O[C@H]1CN(C)CC1CCCCC1`?
SIRT5 block: 17*; E-selectin induc: 0; DENV2 CPE: -5
